Experimental data taken from the RNAGym collection of RNA variant scans (doi:10.1126/science.aae0568).
This sample holds only a part of the variants without activity.

B1: tRNA (parent)
chain: GUUCCGUUGGCGUAAUGGUAACGCGUCUCCCUCCUAAGGAGAAGACUGCGGGUUCGAGUCCCGUACGGAACG

Variants of: B1
Test: yeast fitness relative to wild type (ratio to wild type); higher = fitter; tRNA-Arg(CCU), competitive growth, 37 C, YPD
Summary of the method: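 Variants of the tRNA-Arg(CCU) gene were chemically synthesised with a 3% per-site mutation rate across 69 sites and placed at the native genomic locus in Saccharomyces cerevisiae. Six parallel replicates of the pooled strains were competed in YPD at 37°C for 24 hours, and gene amplicons from the start and end populations were read by 100-nucleotide paired-end sequencing. Darwinian fitness relative to wild type was derived from changes in genotype frequencies. Genotypes required ≥ 100 starting reads, and estimates < 0.5 were set to 0.5.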

| Variant | yeast fitness |
| --- | --- |
| GUUACGUUGGCGUAAUGGUAACGCGUCUCCCUCCUAAGGGGAAGACUGCGGGUUCGAGUCCCGUGCGGAACG [C4A A40G A65G] | 0.533 |
| GUUACGUUGGCGUAAUGGUAGCGCGUUUCCCUCCUAAGGAGAAGACUGCGGGUUCGAGUCCCGUACGGAACG [C4A A21G C27U] | 0.686 |
| GUUAAGUUGGCGUAGUGGCAACGCGUCUCCCUCCUAAGGAGAAGACUGCGGGUUCGAGUCCCGUACGGAACG [C4A C5A A15G U19C] | ≤ 0.5 |
| GUUACGUUGGCGUGAUGGUAACGCGUCUCCCUCCUAAGGAGAAGACUGCGGGUUCGAGUCCCAUACGGAACG [C4A A14G G63A] | ≤ 0.5 |
| GUUACGUUGGCGUAAUGGUACCGCGUCUCCCUCCUAAGCAGAAGACUGGGGGUUCGAGUCCCGUACGGAACG [C4A A21C G39C C49G] | 0.511 |
| GUUACGUUGGCGUAAUGGUUACGCGUCUGCCUCCUAAGGAGAAGACUGGGGGUUCGAGUCCCCUACGGAACG [C4A A20U C29G C49G G63C] | ≤ 0.5 |
| GUUACGUUGGCGUAAUGGUAACGCGUCUCCCUCCUGAGGAGAAGACUGCGGGUUCGACUCCCGUACGGAACG [C4A A36G G58C] | 0.565 |
| GUUAAGUUGGCGUAAUGGUUACGCGUCUCCCUCCUAAGGAGAAGACUGCGGGUUCGAGUCCCGUACGGCACG [C4A C5A A20U A69C] | 0.551 |
| GUUACGUUGGCGUAGUGGUAACGCGUCUCCCUCCUAAGGAGAAGACUGCGGGUUCGAGUCCCGUACGGAACG [C4A A15G] | 0.844 |
| GUUACGUUGGCGUGAUGGUUACGCGUCUCCCUCCUAAGGAGAAGACUGAGGGUUCGAGUCCCGUACGGAACG [C4A A14G A20U C49A] | 0.87 |
| GUUACGUUGGCGUAAUGGUAUCGCGUCUCCCUCCUAAGGAGAAGACUGCGGAUUCGAGUCCCGUACGGAACG [C4A A21U G52A] | ≤ 0.5 |
| GUUACGUUGGCGUAAUGGUAGCGCGUCUCCCUCCUAAGGAGAAGACUGCGAGUUCGAGUCCCGUACGGGACG [C4A A21G G51A A69G] | ≤ 0.5 |
| GUUACGUUGGCGUACUGGUAACGCGUCCCCCUCGUAAGGAGAAGACUGCGGGUUCGAGUCCCGUACGGAACG [C4A A15C U28C C34G] | ≤ 0.5 |
| GUUACGUUGGCGUAGUAGUAACGCGUCUCGCUCCUAAGGAGAAGACUACGGGCUCGAGUCCUGUACGGAACG [C4A A15G G17A C30G G48A U53C C62U] | ≤ 0.5 |
| GUUACGUUGGCGUAAUGGUAACGCGUCUCCCUCCUAAGGAGAAGACUGCGGGUUCGCGUCCUGUACGGAACG [C4A A57C C62U] | ≤ 0.5 |
| GUUACGUUGGCGUAAUGGUUACGCGUCUCCCCCCUAAGGAGAUGACUGCGGGUUCGAGUCCCGUACGGAACG [C4A A20U U32C A43U] | ≤ 0.5 |
| GUUACGUUGGCGUACUGGUAACGCGUCUCCCUCCUAAGGAGAGGACUGCGGGUUCGAGUCCCGUACGGAACG [C4A A15C A43G] | ≤ 0.5 |
| GUUACGUUGGCGUAAUGGUAACGCGUCUCCCUCCUAAGGAGUAGACUGCGGGUUCGAGUCCCGUACGCAACG [C4A A42U G68C] | ≤ 0.5 |
| GUUAAGUUGGCGUAAUGGUAACGCGUCUCCCUCCUAAGGAGAAGACUGCGGGUUCGAGUCCCGUACGGAACG [C4A C5A] | 0.752 |

| Variant | yeast fitness |
| --- | --- |
| GUUACGUUGGCGUAAUGGUAACGCGUCUCCCUCCUAAGGAGAUGACUGCGGGUUCGAGUCCCGUACGGAACG [C4A A43U] | 0.841 |
| GUUACGUUGGCGUAAUGGUAACGCGUCUCCCUCCUAAGGAGAAGACUGCGGGUUCGAGUCCCGUGCGGUACG [C4A A65G A69U] | 0.617 |
| GUUACGUUGGCGUAAUGGUAACGCGUCUCCCUCCUAAGGAGUAGACUGCGGGUUCGAGUCCCGUACGGAACG [C4A A42U] | 0.716 |
| GUUACGUUGGCGUAAUGGUAACGCGUCUCCCUCCUAAGGAGAAGCCAGCGGGUUCGAGUCCCGUACGGAACG [C4A A45C U47A] | 0.708 |
| GUUACGUUGGCGUUAUGGUCACGCGUCGCCCUCCUAAGGAGAAGACUGCGGGUUCGAGUCCCGUACGGAUCG [C4A A14U A20C U28G A70U] | ≤ 0.5 |
| GUUACGUUGGCGUAAUGGUAACGCGUCUCCCUCCUGAGGAGAAUACUGCGCGUUCGAGUCCCGUUCGGAACG [C4A A36G G44U G51C A65U] | ≤ 0.5 |
| GUUACGUUGGCGUCAUGGUAACGCGCCUCCCUCCUGAGGAGAAGACUGCGGGUUCGAGUCCCGUUCGGAACG [C4A A14C U26C A36G A65U] | ≤ 0.5 |
| GUUACGUUGGCGUGAUGGUAACGCGUCUCCCUCCUCAGGAGAAGACUGCGGGUUCGAGACCCGUACGGAACG [C4A A14G A36C U59A] | 0.686 |
| GUUACGUUGGCGUAAUGGUAACGCGUCUCCCUCCUAUGGAGAAGACUGCCGGUUCGAGUCCCGUACGGAACG [C4A A37U G50C] | ≤ 0.5 |
| GUUACGUUGGCGUAAUGGUAACGCGUCUCCCUCCUCAGGAGAAGACUGUGGGUUCGGGUCCCGUACGGAACG [C4A A36C C49U A57G] | ≤ 0.5 |
| GUUACGUUGGCGUUAUGGUAACGCGUCUCCCUCGUAAGGAGAAGACUGCGGGUUCCAGUCCCGUACGGAACG [C4A A14U C34G G56C] | ≤ 0.5 |
| GUUACGUUGGCGUAAUGGUAACGCGUCUCCCUCCUAAGGCGAAGACUGGGGGUUCGAGUGCCGUACGGAACG [C4A A40C C49G C60G] | ≤ 0.5 |
| GUUACGUUGGCGUAAUGGUGACGCGUCUCCCUCCUAAGGAGAACGCUGCGGGUUCGAGUCUCGUACGGAACG [C4A A20G G44C A45G C61U] | ≤ 0.5 |
| GUUACGUUGGCGUAAUGGUAACGCGUCUCCCUCCUAAGGAGAAGUCUGCGGGUUCGAGUCCUGUACGAAACG [C4A A45U C62U G68A] | 0.562 |
| GUUACGUUGGCGUAAUGGUAACGCGUCUCCCUCCUAAGGAGAAGCCUGCGGGUUCGAGUCCCGUACGGAACG [C4A A45C] | 0.754 |
| GUUACGUUGGCGUAAUGGUUACGCGUCUCCCUCCUAAGGAGAUGACUGCGGGUUCGAGUCCCGUACGGAACG [C4A A20U A43U] | ≤ 0.5 |
| GUUACGUUGGCGUUAUGGUAACGCGUCUCCUUCCUAAGGUCAAGCCUGCGGGUUCGAGUCCCGUACGGCACG [C4A A14U C31U A40U G41C A45C A69C] | 0.599 |
| GUUACGUUGGCGUUAUGGUAACGCGUCUUCCUCCUAAGGAGAAGACUGCGGGUUCGAGUCCCGUACGAAACG [C4A A14U C29U G68A] | ≤ 0.5 |
